In experiment [1] the test system is A549. Description: Rate of inhibition of A-549 tumor cell growth at a concentration of 0.125 uM. It is filed as functional, Homo sapiens. The method, boiled down: (§1)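 A-549 tumour cell growth inhibition was measured in vitro by the SRB (sulforhodamine B) method.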
Experiment [2] relates to Bel-7402. Put plainly: Rate of inhibition of Bel-7402 tumor cell growth at a concentration of 2.5 uM. The class given is functional, Homo sapiens.
The test system of experiment [3] is A549. Put plainly: In vitro rate of inhibition of A-549 tumor cell growth at 10E-5 mol/L. It is filed as functional, Homo sapiens. The note with it: at 10 µM.
Experiment [4] deals with P388. Description: In vitro rate of inhibition of P388 tumor cell growth at 10E-4 mol/L. It is filed as functional, Mus musculus. Conditions: at 100 µM.
The test system of experiment [5] is P388. Description: Rate of inhibition of P388 tumor cell growth at a concentration of 1.563 uM. It is filed as functional, Mus musculus. The essentials: (§2)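 P-388 tumour cell growth inhibition was read out in vitro by the MTT method.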
The subject of experiment [6] is P388. Description: Rate of inhibition of P388 tumor cell growth at a concentration of 3.125 uM. The class given is functional, Mus musculus. The essentials:
as §2

The subject of experiment [7] is P388. Description: Inhibitory concentration of compound against P388 tumor cell growth. The class given is functional, cell-based. Conditions: Mus musculus. The essentials: as §2
In experiment [8] the test system is P388. Put plainly: Rate of inhibition of P388 tumor cell growth at a concentration of […] uM. The class given is functional, Mus musculus. The essentials:
as §2

Experiment [9] has as its system P388. Put plainly: Rate of inhibition of P388 tumor cell growth at a concentration of 0.195 uM. The class given is functional, Mus musculus. The essentials: as §2
Experiment [10] has as its system Bel-7402. Description: Rate of inhibition of Bel-7402 tumor cell growth at a concentration of 1.25 uM. It is filed as functional, Homo sapiens.
The subject of experiment [11] is Bel-7402. Description: Rate of inhibition of Bel-7402 tumor cell growth at a concentration of 0.313 uM. The class given is functional, Homo sapiens.
For experiment [12], the system named is P388. Put plainly: Rate of inhibition of P388 tumor cell growth at a concentration of 0.781 uM. The class given is functional, Mus musculus. The essentials:
as §2

The subject of experiment [13] is Bel-7402. Description: Inhibitory concentration of compound against Bel-7402 cell line. It is filed as functional, cell-based. Conditions: Homo sapiens.
The subject of experiment [14] is P388. Description: In vitro rate of inhibition of P388 tumor cell growth at 10E-6 mol/L. It is filed as functional, Mus musculus. Conditions: at 1 µM.
Experiment [15] has as its system A549. Put plainly: Rate of inhibition of A-549 tumor cell growth at a concentration of 0.25 uM. It is filed as functional, Homo sapiens. The method, boiled down:
as §1

The subject of experiment [16] is Bel-7402. Description: Rate of inhibition of Bel-7402 tumor cell growth at a concentration of 5.0 uM. It is filed as functional, Homo sapiens.
The subject of experiment [17] is A549. Description: Inhibitory concentration of compound against A-549 cell line. It is filed as functional, cell-based. The note with it: Homo sapiens. The method, boiled down: as §1
Experiment [18] has as its system MCF7. Description: Rate of inhibition of MCF-7 tumor cell growth at a concentration of 1.0 uM. The class given is functional, Homo sapiens.
The test system of experiment [19] is Bel-7402. Description: Rate of inhibition of Bel-7402 tumor cell growth at a concentration of 0.625 uM. The class given is functional, Homo sapiens.
In experiment [20] the test system is MCF7. Put plainly: Rate of inhibition of MCF-7 tumor cell growth at a concentration of 0.125 uM. The class given is functional, Homo sapiens.
The subject of experiment [21] is A549. Put plainly: Rate of inhibition of A-549 tumor cell growth at a concentration of 0.0625 uM. The class given is functional, Homo sapiens. The method, boiled down:
as §1

For experiment [22], the system named is MCF7. Description: Inhibitory concentration of compound against MCF-7 cell line. The class given is functional, cell-based. Conditions: Homo sapiens.
In experiment [23] the test system is MCF7. Description: Rate of inhibition of MCF-7 tumor cell growth at a concentration of 0.5 uM. It is filed as functional, Homo sapiens.
Experiment [24] relates to A549. Put plainly: In vitro rate of inhibition of A-549 tumor cell growth at 10E-6 mol/L. It is filed as functional, Homo sapiens. Conditions: at 1 µM.
The test system of experiment [25] is P388. Put plainly: In vitro rate of inhibition of P388 tumor cell growth at 10E-8 mol/L. It is filed as functional, Mus musculus. The note with it: at 0.01 µM.
Experiment [26] relates to P388. Put plainly: In vitro rate of inhibition of P388 tumor cell growth at 10E-5 mol/L. It is filed as functional, Mus musculus. The note with it: at 10 µM.
Experiment [27] relates to A549. Description: Rate of inhibition of A-549 tumor cell growth at a concentration of 1 uM. It is filed as functional, Homo sapiens. The method, boiled down:
as §1

The subject of experiment [28] is A549. Put plainly: Rate of inhibition of A-549 tumor cell growth at a concentration of 0.5 uM. The class given is functional, Homo sapiens. The method, boiled down:
as §1

Experiment [29] concerns P388. Description: In vitro rate of inhibition of P388 tumor cell growth at 10E-7 mol/L. The class given is functional, Mus musculus. The note with it: at 0.1 µM.
Experiment [30] concerns A549. Put plainly: In vitro rate of inhibition of A-549 tumor cell growth at 10E-8 mol/L. Conditions: at 0.01 µM. The class given is functional, Homo sapiens.
The subject of experiment [31] is A549. Put plainly: In vitro rate of inhibition of A-549 tumor cell growth at 10E-7 mol/L. It is filed as functional, Homo sapiens. Conditions: at 0.1 µM.
Experiment [32] has as its system MCF7. Description: Rate of inhibition of MCF-7 tumor cell growth at a concentration of 0.25 uM. The class given is functional, Homo sapiens.
Experiment [33] relates to A549. Description: In vitro rate of inhibition of A-549 tumor cell growth at 10E-4 mol/L. The class given is functional, Homo sapiens. Conditions: at 100 µM.

pIC50: −log10 of the molar value.

Take `CC1=NN(C(=O)Nc2cccc(C)c2)C(C)=NN1C(=O)Nc1cccc(C)c1`: the Rate of inhibition in experiment [1] was 0%; in experiment [2], 89%; in experiment [3], 83.3%; in [4] it was 96.8%; in [5], 91.1%; in experiment [6], 97.3%. In addition, the Rate of inhibition in experiment [8] was 55.4%; in experiment [9], 2.3%; in experiment [10] it was 77.8%; in [11], 27.4%; in experiment [12], 83.1%; in experiment [14], 98.4%. Moreover, the Rate of inhibition in [15] came to 0%; in experiment [16] it was 87.8%; in [18], 71.2%; in experiment [19] it was 54.2%; in experiment [20], 1.1%; in [21] it was 0%. Besides, the Rate of inhibition is 64.3% in experiment [23]; 80.3% in [24]; 96.8% in experiment [25]; 96.8% in [26]; 93.6% in experiment [27]; 36.6% in [28]. For the same molecule, the Rate of inhibition in experiment [29] was determined as 96.8%; in [30], 80.3%; in [31] it was 81.8%; in experiment [32], 35.7%; in experiment [33] it was 84.8%. Further, the pIC50 in experiment [7] is 6.22; in experiment [13], 6.22; in experiment [17], 6.15; in experiment [22] it was 6.30.

Consider `CC1=NN(C(=O)NC2CCCCC2)C(C)=NN1C(=O)NC1CCCCC1`, for which the Rate of inhibition in experiment [3] was 3.5%; in experiment [4], 72.6%; in [14], 0%; in experiment [24] it was 0%; in experiment [25], 0%; in experiment [26], 0%. The Rate of inhibition in [29] is listed as 0%; in experiment [30] it was 0%; in experiment [31], 0%; in experiment [33], 58.9%.

As to `CC1=NN(C(=O)Nc2cccc3ccccc23)C(C)=NN1C(=O)Nc1cccc2ccccc12`, the Rate of inhibition in experiment [3] is 16.9%; in experiment [4] it was 60.5%; in [14] it was 0%; in experiment [24] it was 9.1%; in experiment [25], 0%; in experiment [26], 6.3%. Further, the Rate of inhibition in [29] worked out at 0%; in experiment [30] it was 4.4%; in experiment [31] it was 10%; in [33], 56.6%.

`CC(C)C(=O)N1N=C(c2ccccc2)NN=C1c1ccccc1`: the Rate of inhibition in experiment [3] turned out to be 46.6%; in experiment [4], 82.5%; in experiment [14] it was 52%; in [24], 38.7%; in [25], 46.9%; in experiment [26] it was 61.1%. Also, the Rate of inhibition was 24.9% in [29], 29.5% in [30], 29.6% in experiment [31] and 83.8% in experiment [33].

Consider `CCCOC(=O)N1C(c2ccccc2)=NN=C(c2ccccc2)N1C(=O)OCCC`, for which the Rate of inhibition came to 29.8% in [3]; 80.9% in [4]; 4.5% in [14]; 0.5% in [24]; 2.5% in experiment [25]; 54.8% in [26]. Besides, the Rate of inhibition in experiment [29] was determined as 4.3%; in [30] it was 0%; in experiment [31], 0%; in [33] it was 23.4%.

The values above are taken from ChEMBL document CHEMBL1147590, “Synthesis and antitumor activity of s-tetrazine derivatives” (Bioorg Med Chem Lett, 2004).
